Measurements published in ChEMBL document CHEMBL2010663, “Iodine-catalyzed condensation of isatin with indoles: a facile synthesis of di(indolyl)indolin-2-ones and evaluation of their cytotoxicity” (Bioorg Med Chem Lett, 2012).

Columns and labels:
A549 = assay: Cytotoxicity against human A549 cells after 48 hrs by MTT assay; format: functional, cell-based; settings: A549, 48 h
Procedure, shortened: (§1)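 Cells seeded at 10,000 cells/100 μl in medium with 10% serum and left 24 h in a humid 5% CO2 chamber to adhere. Compounds were then added at a range of concentrations for 48 h. MTT (5 mg/mL stock in PBS, 10 μl per well) was added for 2 h.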

MDA-MB-231 = assay: Cytotoxicity against human MDA-MB-231 cells after 48 hrs by MTT assay; format: functional, cell-based; settings: MDA-MB-231, 48 h; procedure, shortened: as §1
MRC5 = assay: Cytotoxicity against human MRC5 cells after 48 hrs by MTT assay; format: cell-based; settings: MRC5, 48 h; procedure, shortened: as §1
SK-N-SH = assay: Cytotoxicity against human SK-N-SH cells after 48 hrs by MTT assay; format: functional, cell-based; procedure, shortened: as §1

SMILES | IC50 (A549) [µM] | IC50 (MDA-MB-231) [µM] | IC50 (MRC5) [µM] | IC50 (SK-N-SH) [µM]
O=C1Nc2ccccc2C1(c1c[nH]c2ccc(Cl)cc12)c1c[nH]c2ccc(Cl)cc12 | > 100 | 10 | > 100 | 1.31
O=C1Nc2ccccc2C1(c1c[nH]c2ccc([N+](=O)[O-])cc12)c1c[nH]c2ccc([N+](=O)[O-])cc12 | 7.9 | 9.98 | > 100 | 0.99
Cc1[nH]c2ccc([N+](=O)[O-])cc2c1C1(c2c(C)[nH]c3ccc([N+](=O)[O-])cc23)C(=O)Nc2ccccc21 | 0.89 | 99.4 | > 100 | 0.94
N#Cc1ccc2[nH]cc(C3(c4c[nH]c5ccc(C#N)cc45)C(=O)Nc4ccccc43)c2c1 | 0.97 | 99.1 | > 100 | 0.94
COC(=O)c1ccc2[nH]cc(C3(c4c[nH]c5ccc(C(=O)OC)cc45)C(=O)Nc4ccccc43)c2c1 | 0.75 | > 100 | > 100 | 0.98
O=C1Nc2ccccc2C1(c1c(-c2ccccc2)[nH]c2ccccc12)c1c(-c2ccccc2)[nH]c2ccccc12 | 8.91 | > 100 | > 100 | 9.6
Cc1[nH]c2ccc([N+](=O)[O-])cc2c1C1(c2c(C)[nH]c3ccc([N+](=O)[O-])cc23)C(=O)Nc2ccc(Cl)cc21 | 69.4 | 10.1 | > 100 | 1.23
O=C1Nc2ccc(Cl)cc2C1(c1c(-c2ccccc2)[nH]c2ccccc12)c1c(-c2ccccc2)[nH]c2ccccc12 | > 100 | > 100 | > 100 | > 100
COC(=O)c1ccc2[nH]cc(C3(c4c[nH]c5ccc(C(=O)OC)cc45)C(=O)Nc4ccc(Cl)cc43)c2c1 | 71.5 | 10 | > 100 | 9.9
O=C1Nc2ccc(Cl)cc2C1(c1c[nH]c2ccc(Br)cc12)c1c[nH]c2ccc(Br)cc12 | > 100 | > 100 | > 100 | 1.04
O=C1Nc2ccccc2C1(c1c[nH]c2ccc(Br)cc12)c1c[nH]c2ccc(Br)cc12 | 0.96 | 9.95 | > 100 | 0.93
O=C1Nc2ccccc2C1(c1c[nH]c2ccccc12)c1c[nH]c2ccccc12 | 1.23 | > 100 | > 100 | 0.9
Cc1[nH]c2ccccc2c1C1(c2c(C)[nH]c3ccccc23)C(=O)Nc2ccccc21 | 0.92 | > 100 | > 100 | 0.98
Cn1cc(C2(c3cn(C)c4ccccc34)C(=O)Nc3ccccc32)c2ccccc21 | > 100 | > 100 | > 100 | 1.32
COc1cccc2c1C(=O)c1c(O)c3c(c(O)c1C2=O)C[C@@](O)(C(=O)CO)C[C@@H]3O[C@H]1C[C@H](N)[C@H](O)[C@H](C)O1 [DOXORUBICIN] | 15.1 | 8.14 | 14.8 | 0.97
c1ccc2[nH]ccc2c1 [INDOLE] | > 100 | > 100 | 15.6 | 1.78
O=C1Nc2ccccc2C1=O [ISATIN] | 13.5 | > 100 | > 100 | 9.84
